For eleven molecules, IC50 results are on record in ChEMBL document CHEMBL1152927, “Diterpene glycosides from the seeds of Pharbitis nil” (J Nat Prod, 2009).

Where only a bound is given, the exact number is not on record here.

What all share (format): functional, cell-based
In one assay the test system is A549. Put plainly: Cytotoxicity against human A549 cells by SRB assay. The essentials:
(§1)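 Sulforhodamine B (SRB) assay against cultured human cancer cell lines, run at the Korea Research Institute of Chemical Technology. Cytotoxicity is reported as IC50 in µM.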
On the technique in general: The SRB assay estimates cell density from bound dye.

The next assay relates to SK-OV-3. Description: Cytotoxicity against human SKOV3 cells by SRB assay. An outline of the steps: as §1
A further assay deals with SK-MEL-2. Put plainly: Cytotoxicity against human SK-MEL-2 cells by SRB assay. The essentials:
as §1

The next assay relates to HCT-15. Put plainly: Cytotoxicity against human HCT15 cells by SRB assay. An outline of the steps: as §1

One may read the IC50 as the concentration at which inhibition is half-maximal. Low readings indicate greater potency, high ones weaker potency. Turning to `C[C@@]12CCC[C@@](C)(C(=O)O)[C@H]1[C@H](O)[C@H](O)[C@@]13C[C@H](CC[C@@H]21)[C@](CO)(O[C@@H]1O[C@H](CO)[C@@H](O)[C@H](O)[C@H]1O)C3` [PHARBOSIDE F], the IC50 in the assay with A549, in the assay with SK-OV-3, in the assay with SK-MEL-2 and in the assay with HCT-15 was above 30 µM throughout.

Take `COc1cccc2c1C(=O)c1c(O)c3c(c(O)c1C2=O)C[C@@](O)(C(=O)CO)C[C@@H]3O[C@H]1C[C@H](N)[C@H](O)[C@H](C)O1` [DOXORUBICIN]: the values for the concentration for half-maximal inhibition (IC50) in the assay with SK-OV-3, in the assay with SK-MEL-2 and in the assay on HCT-15 were 0.056 µM, 0.117 µM and 0.164 µM, respectively.

In the case of `C[C@@]12CCC[C@@](C)(C(=O)O[C@@H]3O[C@H](CO)[C@@H](O)[C@H](O)[C@H]3O)[C@H]1[C@H](O)[C@H](O)[C@@]13C[C@H](CC[C@@H]21)[C@](O)(CO)C3` [PHARBOSIDE D], the IC50 was 25.2 µM in the assay with A549, 28.7 µM in the assay with SK-OV-3, 14.3 µM in the assay with SK-MEL-2 and 17.2 µM with HCT-15.

For the molecule `C=C1C[C@]23C[C@@H]1CC[C@H]2[C@]1(C)CCC[C@@](C)(C(=O)O[C@@H]2O[C@H](CO)[C@@H](O)[C@H](O)[C@H]2O)[C@H]1C[C@@H]3O` [PHARBOSIDE A], the IC50 with A549, in the assay with SK-OV-3, with SK-MEL-2 and in the assay on HCT-15 was above 30 µM each time.

Take `COC(=O)[C@]1(C)CCC[C@@]2(C)[C@@H]3CC[C@H]4C[C@]3(C[C@@]4(CO)O[C@@H]3O[C@H](CO)[C@@H](O)[C@H](O)[C@H]3O)[C@@H](O)[C@@H](O)[C@@H]21` [PHARBOSIDE C]: the IC50 in the assay on A549, with SK-OV-3, with SK-MEL-2 and in the assay on HCT-15 was above 30 µM in each case.

In the case of `C=C1C[C@]23C[C@@H]1CC[C@H]2[C@]1(C)CCC[C@@](C)(C(=O)O[C@@H]2O[C@H](CO)[C@@H](O)[C@H](O)[C@H]2O)C1[C@@H]3C=O` (stereo partly drawn) [PHARBOSIDE G], the IC50 with A549, in the assay on SK-OV-3, with SK-MEL-2 and in the assay on HCT-15 was above 30 µM each time.

Turning to `C=C1C[C@]23C[C@@H]1CC[C@H]2[C@]1(C)CCC[C@@](C)(C(=O)O[C@@H]2O[C@H](CO)[C@@H](O)[C@H](O)[C@H]2O)[C@H]1C[C@H]3O` [PHARBOSIDE B], the IC50 in the assay with A549, with SK-OV-3, in the assay with SK-MEL-2 and in the assay on HCT-15 was above 30 µM each time.

With `C[C@@]12CCC[C@@](C)(C(=O)O)[C@H]1[C@H](O)[C@H](O)[C@@]13C[C@H](CC[C@@H]21)[C@@](O)(CO)C3`, the 50% inhibitory concentration (IC50) in the assay with A549, in the assay on SK-OV-3, with SK-MEL-2 and in the assay with HCT-15 was above 30 µM in each case.

For the molecule `C[C@@]12CCC[C@@](C)(C(=O)O)[C@H]1[C@H](O)[C@H](O)[C@@]13C[C@H](CC[C@@H]21)[C@](O)(CO)C3`, the IC50 with A549, in the assay with SK-OV-3, with SK-MEL-2 and with HCT-15 was above 30 µM each time.

For `C[C@@]12CCC[C@@](C)(C(=O)O)[C@H]1[C@H](O)[C@H](O)[C@@]13C[C@H](CC[C@@H]21)[C@](O)(CO[C@@H]1O[C@H](CO)[C@@H](O)[C@H](O)[C@H]1O)C3` [PHARBOSIDE E], the IC50 with A549 turned out to be 23.6 µM; with SK-OV-3, 13.8 µM; in the assay on SK-MEL-2, 15.2 µM; in the assay on HCT-15, 22.1 µM.

Take `C[C@]12CCC[C@@]3(C)C(=O)O[C@@H]([C@H](O)[C@@]45C[C@H](CC[C@@H]14)[C@](O)(CO)C5)[C@@H]23`: the IC50 with A549, in the assay with SK-OV-3, with SK-MEL-2 and in the assay on HCT-15 was above 30 µM each time.
